“And” between values parts separate entries of the source, which are not always exact repeats. Identical values can stand only once. Like-named read-outs stand apart in the source and are kept apart here.

For assay [1], the target named is T1, human hD3 receptors (Homo sapiens, UniProt P35462). Kind of assay: Saturation. Particulars: hD3 in HEK cells, saturation binding, mean ± S.E.M n = 3.
For assay [2], the target named is T2, rat rD3 receptors (Rattus norvegicus, UniProt P19020). Nature of the assay: Saturation. Conditions: rD3 in Sf9 cells, saturation binding, mean ± S.E.M n = 3.
In assay [3] the test system is D2 plus D3 receptors. Type of assay: binding, rhesus monkey. Particulars: n = 8; for B2 apparent receptor binding density: 10 nM radioligand; for B1 apparent receptor binding density: 4 nM radioligand. The essentials:
(§1)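 Brains from male rhesus monkey (5 kg, 6 years) and male Sprague-Dawley rats (~500 g, 5 months) were flash frozen, and 20 μm coronal sections were cut. Sections were incubated 30 min with 4 nM tritiated test radioligand or 10 nM [3H]raclopride, ±1 μM S(−)-eticlopride for nonspecific binding. Sections were rinsed five times in ice-cold buffer, then imaged 24 h on a gaseous beta imager and calibrated against tritium standards. Reported as mean ± S.E.M (monkey n = 8, rat n = 30).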

The subject of assay [4] is D2 plus D3 receptors. Type of assay: binding, Sprague-Dawley rat. Particulars: rat striatum, n = 30. The essentials:
as §1

The subject of assay [5] is D2 receptors. Kind of assay: Fractional receptor occupancy from saturation binding isotherm. Particulars: monkey striatum; for receptors labeled: derived from saturation binding isotherm. A digest of the protocol:
(§2)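 Calculated rather than measured: the fraction of D2 or D3 receptors occupied in monkey striatum comes from B/Bmax = L/(L+Kd). L is 4 nM for the tritiated test radioligand or 10 nM for tritiated raclopride. Kd values are from saturation binding to cloned human D2L/D3 receptors expressed in HEK cells. The test radioligand Kd values were taken from earlier work.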

The subject of assay [6] is D3 receptors. The description is as above. Conditions: monkey striatum; for receptors labeled: derived from saturation binding isotherm. A digest of the protocol: as §2
Assay [7] has as its system D2 receptors. Nature of the assay: Fractional receptor occupancy from saturation binding isotherm. Conditions: rat striatum; for receptors labeled: derived from saturation binding isotherm. The essentials: (§3)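 Computed occupancy fractions for rat striatum D2 or D3 receptors use the mass-action isotherm B/Bmax = L/(L+Kd). L is 4 nM for the tritiated test radioligand and 10 nM for tritiated raclopride. Kd values come from saturation binding to rat D2L/D3 receptors expressed in Sf9 cell membranes. The test radioligand Kd was taken from earlier work.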

The test system of assay [8] is D3 receptors. Described as above. Conditions: rat striatum; for receptors labeled: derived from saturation binding isotherm. A digest of the protocol: as §3
Assay [9] concerns the target D3 receptors (Rattus norvegicus, UniProt P19020). Nature of the assay: Scatchard analysis of autoradiography binding to rat brain sections. Details: species or system Sprague-Dawley rat.
A further assay concerns the target human hD2L receptors (Homo sapiens, UniProt P14416). Conditions: hD2L in HEK cells, saturation binding, mean ± S.E.M n = 3; ref Xu et al. (2009); cited from earlier work.
Assay [10] concerns the target T1, human hD3 receptors. Conditions: cited from earlier work.
For another assay, the target named is rat rD2L receptors (Rattus norvegicus, UniProt P61169). Conditions: rD2L in Sf9 cells, saturation binding, mean ± S.E.M n = 3; ref Xu et al. (2009); cited from earlier work.
Assay [11] deals with T2, rat rD3 receptors. Particulars: cited from earlier work.
Where [12] appears, read: 10 nM, from Eq. 2 with Kd of Table I.
[13] abbreviates: 4 nM, from Eq. 2 with Kd of Table I.

T2 sequence (P19020 whole entry): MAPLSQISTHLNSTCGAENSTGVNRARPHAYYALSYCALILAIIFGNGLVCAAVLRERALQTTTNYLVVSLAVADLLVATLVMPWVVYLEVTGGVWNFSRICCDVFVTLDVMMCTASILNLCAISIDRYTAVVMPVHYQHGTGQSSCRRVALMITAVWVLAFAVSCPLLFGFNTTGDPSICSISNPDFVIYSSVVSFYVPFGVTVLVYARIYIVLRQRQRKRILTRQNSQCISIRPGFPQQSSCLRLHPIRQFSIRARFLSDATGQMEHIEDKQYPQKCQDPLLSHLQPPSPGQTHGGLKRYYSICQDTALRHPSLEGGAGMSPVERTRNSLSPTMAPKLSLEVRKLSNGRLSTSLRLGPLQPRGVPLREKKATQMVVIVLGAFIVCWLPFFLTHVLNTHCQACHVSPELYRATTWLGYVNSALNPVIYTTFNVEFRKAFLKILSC
T1 sequence (P35462 whole entry): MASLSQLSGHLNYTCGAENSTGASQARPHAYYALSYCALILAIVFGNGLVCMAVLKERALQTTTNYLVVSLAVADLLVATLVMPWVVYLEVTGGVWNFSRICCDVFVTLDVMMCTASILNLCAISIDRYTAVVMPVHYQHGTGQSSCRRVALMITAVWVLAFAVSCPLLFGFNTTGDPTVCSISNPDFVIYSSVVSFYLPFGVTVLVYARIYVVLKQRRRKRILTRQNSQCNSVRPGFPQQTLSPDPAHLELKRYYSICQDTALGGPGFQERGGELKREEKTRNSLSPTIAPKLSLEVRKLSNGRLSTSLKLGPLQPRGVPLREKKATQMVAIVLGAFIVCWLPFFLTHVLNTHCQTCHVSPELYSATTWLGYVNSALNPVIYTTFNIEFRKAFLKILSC
rat rD2L receptors, sequence (P61169 whole entry): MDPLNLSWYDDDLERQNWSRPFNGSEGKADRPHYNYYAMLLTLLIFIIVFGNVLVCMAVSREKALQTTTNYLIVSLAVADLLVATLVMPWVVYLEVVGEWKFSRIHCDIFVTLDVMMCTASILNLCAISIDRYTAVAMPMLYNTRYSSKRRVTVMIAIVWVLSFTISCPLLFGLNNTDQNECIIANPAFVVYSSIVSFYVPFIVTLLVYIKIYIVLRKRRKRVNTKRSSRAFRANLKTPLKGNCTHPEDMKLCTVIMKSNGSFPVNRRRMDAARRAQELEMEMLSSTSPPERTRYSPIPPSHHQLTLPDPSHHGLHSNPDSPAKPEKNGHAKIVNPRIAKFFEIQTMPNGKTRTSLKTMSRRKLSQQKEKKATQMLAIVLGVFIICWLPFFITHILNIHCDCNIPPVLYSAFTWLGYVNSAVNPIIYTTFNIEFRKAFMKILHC
D3 receptors (Rattus norvegicus, UniProt P19020), sequence (P19020 whole entry): as the sequence (P19020 whole entry) above
human hD2L receptors, sequence (P14416 whole entry): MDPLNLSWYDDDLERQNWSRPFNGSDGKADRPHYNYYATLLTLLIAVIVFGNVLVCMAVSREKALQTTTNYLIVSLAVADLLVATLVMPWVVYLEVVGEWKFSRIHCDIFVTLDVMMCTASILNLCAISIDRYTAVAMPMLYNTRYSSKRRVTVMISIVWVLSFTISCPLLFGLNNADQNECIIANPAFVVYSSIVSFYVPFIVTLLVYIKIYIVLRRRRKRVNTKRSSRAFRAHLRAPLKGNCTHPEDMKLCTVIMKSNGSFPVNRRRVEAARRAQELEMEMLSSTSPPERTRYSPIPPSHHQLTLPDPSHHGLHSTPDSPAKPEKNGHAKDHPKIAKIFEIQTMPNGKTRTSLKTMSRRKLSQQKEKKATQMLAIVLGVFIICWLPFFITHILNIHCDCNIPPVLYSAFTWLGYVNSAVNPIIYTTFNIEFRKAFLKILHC

Usually Kd stands for the concentration at which binding is half-saturated. As for `CCN1CCC[C@H]1CNC(=O)c1c(O)c(Cl)cc(Cl)c1OC` (racemic) [[^3H]raclopride, reference compound], the Kd at human hD3 receptors [1] came to 18 ± 1 nM; on rat rD3 receptors [2], 17.1 ± 1.7 nM. The “B2 apparent receptor binding density” value in the assay on D2 plus D3 receptors [3] (rhesus caudate) is 318 fmol/mg tissue and 318 ± 17 fmol/mg tissue; with D2 plus D3 receptors [3] (rhesus putamen), 345 fmol/mg tissue and 345 ± 23 fmol/mg tissue; in the assay on D2 plus D3 receptors [4] (10 nM radioligand), 145 fmol/mg tissue and 145 ± 4 fmol/mg tissue. The receptors labeled in the assay on D2 receptors [5] (10 nM) turned out to be 86%; in the assay with D3 receptors [6] (10 nM), 36%; in the assay on D2 receptors [7] (10 nM) it was 60%; in the assay with D3 receptors [8] (10 nM), 37%. Further, the “a2, receptor occupancy fraction” value with D2 receptors [5] (setting [12]) was found to be 0.86; in the assay on D2 receptors [7] (setting [12]) it was 0.6. Moreover, the “b2, receptor occupancy fraction” value was 0.36 in the assay on D3 receptors [6] (setting [12]) and 0.37 in the assay with D3 receptors [8] (setting [12]).

Turning to `COc1ccccc1N1CCN(CCCCNC(=O)c2ccc(N(C)C)cc2)CC1` [[^3H]WC-10, 4-(dimethylamino)-N-(4-(4-(2-methoxyphenyl)piperazin-1-yl)butyl)benzamide], the Kd at D3 receptors [9] was 3.4 nM; on human hD2L receptors, 76 ± 4 nM; on human hD3 receptors [10] (hD3 in HEK cells, saturation binding, mean ± S.E.M n = 3, ref Xu et al. (2009)), 1.2 nM and 1.16 nM; on rat rD2L receptors, 158 ± 8.3 nM; on rat rD3 receptors [11] (rD3 in Sf9 cells, saturation binding, mean ± S.E.M n = 3, ref Xu et al. (2009)), 3.9 nM and 3.94 nM. Also, the “B1 apparent receptor binding density” value with D2 plus D3 receptors [3] (rhesus anterior caudate) is 125 fmol/mg tissue and 125 ± 3 fmol/mg tissue; with D2 plus D3 receptors [3] (rhesus putamen), 141 fmol/mg tissue and 141 ± 4 fmol/mg tissue; in the assay with D2 plus D3 receptors [4] (4 nM radioligand), 38 fmol/mg tissue and 38 ± 2 fmol/mg tissue. Moreover, the receptors labeled with D2 receptors [5] (4 nM) was determined as 5%; in the assay on D3 receptors [6] (4 nM), 78%; with D2 receptors [7] (4 nM), 2%; in the assay on D3 receptors [8] (4 nM), 50%. Besides, the “a1, receptor occupancy fraction” value in the assay with D2 receptors [5] (setting [13]) came out at 0.05; in the assay with D2 receptors [7] (setting [13]), 0.02. Moreover, the “b1, receptor occupancy fraction” value with D3 receptors [6] (setting [13]) is given as 0.78; in the assay on D3 receptors [8] (setting [13]), 0.5. For the same compound, the “D2L/D3 (Kd ratio)” value at human hD3 receptors [10] (human receptors in HEK cells, ref Xu et al. (2009)) is on record as 65.5; on rat rD3 receptors [11] (rat receptors in Sf9 cells, ref Xu et al. (2009)), 40.1. Further, the “fold higher affinity to human HEK D3 than to HEK D2L receptors” value at human hD3 receptors [10] (ref Xu et al., 2009) was 66 fold. Moreover, on rat rD3 receptors [11] (ref Xu et al., 2009), the “fold higher affinity to rat Sf9 rD3 than to rat Sf9 rD2L receptors” value is given as 40 fold. Besides, the “fold lower affinity to rat Sf9 rD3 than to human HEK D3 receptors” value at rat rD3 receptors [11] (ref Xu et al., 2009) is reported as 3 fold.

(Values after paper PMC3583018 (Synapse (New York, N.Y.), 2010).)
